Rows were chosen to be rich in hits. Some 1.4% of all compounds tested hit in one or more screens of this group.
NR2E3 ag-1: inhibitors of NR2E3-RetCOR corepressor binding, primary screen, NR2E3 agonist project, biochemical, TR-FRET, GST-NR2E3, biotin-RetCOR; 320,000 compounds, 0.12% hits; Photoreceptor-specific nuclear receptor (Homo sapiens), Q9Y5X4; AID 2300, 2010; inhibition of corepressor binding, % at 4.78 µM; 1536-well;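 active means percent inhibition above the cutoff of mean plus 3 SD of all tested compounds, set per screening campaign, cut at about 20% in these data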
Target sequence (Q9Y5X4 whole entry, looked up): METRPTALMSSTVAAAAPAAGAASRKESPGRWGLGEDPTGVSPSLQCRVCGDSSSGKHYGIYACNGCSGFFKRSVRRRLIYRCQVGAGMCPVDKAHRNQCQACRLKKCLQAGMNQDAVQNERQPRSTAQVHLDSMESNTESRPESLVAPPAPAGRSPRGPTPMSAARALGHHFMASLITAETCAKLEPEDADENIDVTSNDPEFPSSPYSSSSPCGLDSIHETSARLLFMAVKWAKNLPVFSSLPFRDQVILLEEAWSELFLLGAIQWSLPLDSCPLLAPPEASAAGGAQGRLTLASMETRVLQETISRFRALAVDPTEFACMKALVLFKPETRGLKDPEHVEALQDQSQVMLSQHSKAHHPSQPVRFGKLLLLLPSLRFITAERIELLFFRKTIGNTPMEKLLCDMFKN
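Format: 1536-well format; test system: GST-NR2E3 and biotin-RetCOR proteins; read-out basis: percent inhibition of TR-FRET ratio; timing: 5 h incubation at 4 °C; detection: time-resolved FRET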
NR2E3 ag-2: NR2E3 agonists in two-hybrid cells, primary screen, cell-based, luminescence, CHO-S, Gal4-NCOR/VP16-NR2E3; luciferase; 360,000 compounds, 0.35% hits; Photoreceptor-specific nuclear receptor (Homo sapiens), Q9Y5X4; AID 602229, 2012; inhibition of corepressor binding, % at 3.98 µM;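 active means inhibition above the mean of all tested compounds plus 3 SD, cut at about 70% in these data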;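 further: higher means lower luciferase signal from less NR2E3 corepressor binding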
NR1D1 modulator: modulators of Rev-erb alpha DNA binding, primary screen, biochemical, FITC-DNA, fluorescence polarization, uHTS; activity, % at 10 µM; Nuclear receptor subfamily 1 group D member 1 (Homo sapiens), P20393; AID 1259318, 2017; 370,000 compounds, 0.79% hits; Rev-erbα–FITC-DNA binding, 90 min;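 active means activity above about 14%, limit read from the data; passing the limit was not always enough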
PG9 Ab binder: binders of HIV-1 gp120 antibody PG9, primary screen, biochemical, TR-FRET. HIV-1 gp120 / PG9 antibody interaction. TR-FRET gp120-PG9 antibody binding. inhibition, % at 6.7 µM. 360,000 compounds, 0.43% hits; in the data active means inhibition above about 8.5%
NR2E3 ag conf: NR2E3 agonist confirmation in cells, cell-based, luminescence, CHO-S two-hybrid. shares compounds with NR2E3 ag-2. CHO-S mammalian two-hybrid NR2E3-NCOR, luciferase luminescence. inhibition, % at 3.98 µM. 2,300 compounds, 51% hits. AID 624378, 2012;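 active means average inhibition above a cutoff equal to the mean inhibition of all tested compounds plus one SD, cut at about 70% in these data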
VP16 counter: GAL4-VP16 reporter modulators, confirmation, counter-screen for NR2E3 agonist project, cell-based, luminescence, CHO-S, high throughput; shares compounds with NR2E3 ag-2; CHO-S GAL4-VP16 luciferase reporter; inhibition, % at 3.98 µM; 2,300 compounds, 29% hits;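 active means mean inhibition above a cutoff equal to the average over all tested compounds plus one standard deviation, cut at about 70% in these data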;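 further: luciferase from a UAS reporter driven by GAL4-VP16 transactivation; higher means less reporter light so more repression of VP16 activity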
Numbers stand for hits; . = inactive; / = not tested or not shown.

SMILES	NR2E3 ag-1	NR2E3 ag-2	NR1D1 modulator	PG9 Ab binder	NR2E3 ag conf	VP16 counter
Cc1ccnc(NC(=O)CSc2cc(=O)n(C)c3ccccc23)c1	.	.	.	.	89.2	.
Nc1cc(=O)[nH]c(SCc2ccc(Cl)cc2)n1	.	.	.	.	/	/
COc1ccc(CNC(=S)N/N=C(\C)c2ccc(OC)cc2)cc1	.	.	.	.	.	.
Cc1sc(NC(=O)CN2CCOCC2)nc1-c1ccc2c(c1)CCN2S(=O)(=O)c1ccccc1	.	.	.	.	85.1	71.1
OC(Cc1ccnc2ccccc12)C(Cl)(Cl)Cl (stereo unspecified)	/	.	.	.	.	.
C/C(=N\NC(=S)NCc1ccccc1)c1ccc2ccccc2c1	.	.	.	.	.	.
CCC(NC(=O)c1cccc2c1C(=O)N(Cc1cccnc1)C2)c1ccccc1 (stereo unspecified)	/	/	.	/	/	/
COc1ccc(Cl)cc1S(=O)(=O)N1CCN=C1C	.	.	.	.	/	/
CN(c1cccc(NS(=O)(=O)c2ccccc2)c1)S(C)(=O)=O	.	.	.	.	/	/
Cc1ccc(Nc2nc(NCC3CC3)nc3ccsc23)c(C)c1	/	.	.	.	/	/
CCN1CCCCC(NC(=O)c2ccc(F)cc2)C1=O (stereo unspecified)	/	/	.	/	/	/
C/C(=C/c1c[n+](Cc2ccc3c(c2)OCO3)c(N)[nH]1)Cn1[nH]c(=O)n(-c2ccccc2)c1=O	/	/	.	/	/	/
CCOC(=O)N1CCN(C(=O)C[C@H]2C[C@@]3(C(=O)OC)C(=C[C@H](C(C)(C)C)O[C@@H]3C)N(Cc3cccc4ccccc34)C2=O)CC1	/	/	.	/	/	/
N#C/C(=N\Nc1ccc(Cl)cc1)C(=O)c1ccccc1	.	99	.	.	100	91
COc1ccccc1CNS(=O)(=O)c1ccc2c(c1)CC(C)N2C(=O)C1CCC1 (stereo unspecified)	.	71.8	.	.	72.2	.
Cc1ccc(-n2c(SCC(=O)c3ccc(O)c(O)c3)nnc2-c2ccccc2)cc1	/	/	.	/	/	/
Cc1cc(-c2n[nH]c(=S)n2N=Cc2ccc(O)cc2)n[nH]1	/	/	.	/	/	/
COC(=O)c1cc(C2(c3c[nH]c4ccccc34)CCN(C(=O)OC(C)(C)C)CC2)n2ccccc12	/	/	.	/	/	/
CCNC(=O)Cc1c(OC)ccc2cc(Br)ccc12	.	.	.	.	/	/
CCc1nc2sc3c(c2c(=S)[nH]1)CC(C)(C)OC3	/	.	.	.	/	/
Cc1nnc2ccc(Oc3ccc(-c4ccccc4)cc3)nn12	.	.	.	.	91	73
CCC(C)Nc1nc2c(c(=O)n(C)c(=O)n2C)n1Cc1ccc(Cl)cc1 (stereo unspecified)	.	.	.	.	/	/
CCOC(=O)c1cnc(-n2nc(C)cc2C)nc1NCc1ccccc1	.	94	.	.	.	.
Cc1cc2cc3c(cc2nc1SCC(=O)O)OCCO3	.	.	.	.	/	/
Nc1nonc1C(=O)NCCNCc1cc(Br)ccc1OCc1ccc(F)cc1	.	.	.	.	.	.
O=C(NCc1ccco1)C1CCCN(S(=O)(=O)c2ccccc2F)C1 (stereo unspecified)	/	/	.	/	/	/
CCN(CC)C(=O)CC[C@H]1CC[C@]2(CCCN(c3ccccc3)C2)O1	/	/	.	/	/	/
O=C(C1CCC1)N1CCc2cc(S(=O)(=O)NCC3COc4ccccc4O3)ccc21 (stereo unspecified)	.	.	.	.	.	.
O=C1C(Nc2ccc(O)cc2)=C/C(=N/S(=O)(=O)c2cccs2)c2ccccc21	/	103.3	.	.	100.4	99.4
